proCasp3 act = procaspase-3 (human) activation. P42574. recombinant procaspase-3 D3A, Ac-DEVD-pNA absorbance 405 nm. activation, % at 8.5 µM. 0.11% of 330,000 active;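 active means activation above the mean of all tested compounds plus 3 SD, cut at about 21% in these data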;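 further: 0% = DMSO alone and 100% = DMSO wells spiked with extra 5 µM PC-3 D3A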
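Assay system: Procaspase-3 D3A mutant, all three cleavage aspartates alanine. Buffer or medium: Zinc-free HEPES saline buffer with Triton X-100. Times: 1 h compound preincubation, 2 h substrate hydrolysis at 25 °C. Measured by: 405 nm absorbance of p-nitroaniline, reads at 0 and 120 min. Read-out basis: percent activation relative to control range. Replicates: singlicate.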
CHT inh = human CHT choline transport inhibition; Q9GZV3; CHT-expressing cells, membrane potential dye, choline response; stronger effect = lower value; B-score at 10 µM; 0.86% of 310,000 active; AID 488975;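 active means B-score over 3 SD under the library average, and starting fluorescence ratio not unusually high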;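 further: choline stimulus applied at its EC90 after an EC20 pre-addition; B-score computed on integrated fluorescence ratio after choline addition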
CHT PAM = human CHT allosteric activation | 0.49% of 310,000 active | Q9GZV3 | B-score at 10 µM | AID 488977 | CHT-expressing cells, membrane potential dye, choline EC20; stronger effect = higher value; LV-AA mutant CHT in HEK293 cells;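 active means initial fluorescence not abnormally high and integrated response B-score, plate-corrected, over 3 SD above library mean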
proCasp7 act = activates human procaspase-7, counter-screen for procaspase-3 activators | P55210 | recombinant procaspase-7, Ac-DEVD-pNA absorbance 405 nm; D23A/D198A/D206A triple mutant, cannot self-cleave; scale: DMSO 0, 5 µM enzyme 100 | activation, % at 8.5 µM | 0.093% of 330,000 active | AID 463210;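 active means percent activation above the screen-wide mean plus 3 SD, cut at about 25% in these data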
Target sequence (P55210 whole entry D23A/D198A/D206A): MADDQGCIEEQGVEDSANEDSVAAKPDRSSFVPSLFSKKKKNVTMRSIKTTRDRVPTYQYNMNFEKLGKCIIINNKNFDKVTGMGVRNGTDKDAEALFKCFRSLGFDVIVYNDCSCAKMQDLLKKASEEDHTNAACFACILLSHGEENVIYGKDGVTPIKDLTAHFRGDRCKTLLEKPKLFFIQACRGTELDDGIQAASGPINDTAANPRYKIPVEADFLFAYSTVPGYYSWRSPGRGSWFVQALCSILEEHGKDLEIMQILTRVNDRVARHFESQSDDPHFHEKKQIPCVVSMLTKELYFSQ
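Assay system – Uncleavable procaspase-7 mutant enzyme · Quantity – 2 µM procaspase-7 mutant as dispensed · Times – 1 h preincubation, 2 h reaction · Dosing – single nominal 8.5 µM compound dose, 0.8% DMSO final · Buffer or medium – Zinc-free 50 mM HEPES buffer, pH 7.4, with NaCl and Triton X-100 · Detection – Epi-absorbance of released pNA at 405 nm, two timepoints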
CHT act confirm = human CHT activation, confirmatory screen. shares compounds with CHT PAM. CHT-expressing cells, membrane potential dye fluorescence (FDSS); % of choline EC20–EC90 response window; HEK293 expressing CHT LV-AA mutant; choline added at its EC20. activation, % at 10 µM. 91% of 2,500 active;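 active means primary screen active, with duplicate mean activation above negative control mean plus 3 SD, cut at about 11% in these data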
HEK293 MP dye = activity in parental HEK293 cells lacking CHT; 62% of 2,500 active; membrane potential dye fluorescence (FDSS); measured after EC20 choline addition; ratio readout change at 10 µM, hits read low; AID 623908; shares compounds with CHT PAM;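 active means duplicate-averaged ratio beyond 3 SD from buffer wells, up or down, though filed actives are nearly all decreases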
* = called active by the depositor; i = inactive; . = not tested or not shown. Hits are enriched below; roughly 1.3% of the tested compounds scored in any of these assays.

SMILES	proCasp3 act	CHT inh	CHT PAM	proCasp7 act	CHT act confirm	HEK293 MP dye
COc1ccc(-n2c(/C=C/c3ccc(O)c(O)c3)nc3ccccc3c2=O)cc1	-12	i	i	-29	.	.
Clc1cccc(N2CCNCC2)n1	3	i	i	8	.	.
c1cc2n(c1)-c1c(ccc3c1OCO3)CNC2c1ccc2c(c1)OCO2 (stereo unspecified)	-6	i	i	3	.	.
COC(=O)C1=C(c2ccc(F)cc2F)C[C@@H]2CC[C@H]1N2C(=O)NCc1ccco1	-3	.	.	-8	.	.
CCNCCNc1ccc([N+](=O)[O-])c2cccnc12	4	i	6.3*	-12	27*	-66*
CC1CN(c2ccc([N+](=O)[O-])c3cccnc23)CC(C)N1 (stereo unspecified)	-7	i	i	-21	48*	-84*
COc1ccc(C2NCc3ccc4c(c3-n3cccc32)OCO4)cc1O (stereo unspecified)	5	i	11*	5	16*	i
O=C(c1ccco1)c1cn(Cc2ccc(Cl)cc2)c2ccccc12	2	i	i	1	18*	i
CCOP(=O)(OCC)C(O)c1ccc2c(c1)OCO2 (stereo unspecified)	-1	i	i	-4	.	.
COC(=O)c1c2[n+](cc3cc(OC)c(OC)cc13)CCc1cc(OC)c(OC)cc1-2	-3	i	i	0	44*	-49*
Cc1nonc1OCCNCCNc1ccc([N+](=O)[O-])c2cccnc12	-1	i	i	-14	30*	-63*
C=CCN=C(SCC(=O)c1ccc(Cl)cc1)c1c(O)n(C)c(=O)n(C)c1=O	-4	i	i	-11	.	.
